CSC inhib = blocks cancer stem cells | cancer stem cell-like cells viability, luminescence | inhibition, % at 7.5 µM | 300,000 compounds, 1.1% hits | AID 2717; in the data active = inhibition above about 75%; tested in HMLE shEcad cells
SUMO Mot1 rescue = blocks SUMOylation pathway, rescuing yeast Mot1-301 growth | S. cerevisiae Mot1-301 growth rescue, ATP luminescence, 38.5C; percent above DMSO median, 100 means doubled | growth rescue, % at 18.8 µM | 320,000 compounds, 1% hits | AID 2716;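 active = every valid replicate shows activation above 250% relative to neutral control wells; inactive = the rest, any valid replicate at or below 250%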;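 also: OY570 slx delta 5 strain wells were the positive control but not used for scaling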
WT yeast gro inh = growth inhibition of WT yeast, mitochondrial fusion screen; mitochondrial fusion phenotypic screen, WT strain; 190,000 compounds, 2.1% hits; AID 1362; inhibition, % at 10 µM; in the data active = inhibition above about 58%; tested in S. cerevisiae
T cruzi inh = T. cruzi replication inhibition. T. cruzi beta-gal in NIH3T3, luminescence, 90 h. inhibition, % (test concentration not listed). 300,000 compounds, 1.4% hits. AID 1885;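 active = mean inhibition across valid replicates above about 55%, limit read from the data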;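 also: signal also drops with host cell toxicity which is not excluded here; 0% = plate median of DMSO wells and 100% = zero luminescence signal; higher percent means less beta-gal luminescence so fewer parasites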
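System: Mouse NIH/3T3 fibroblasts infected with β-gal-expressing T. cruzi Tulahuen C4 | Quantity: NIH/3T3 cells, 5,000 per well | Reagent: 5000 reporter trypomastigotes per well | Dosing: Compound pinned at 50 nL/well, DMSO | Schedule: 3 h host attachment, then at least 90 h co-culture | Detection: GalScreen luminescence, 60 min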
Beta apoptosis = beta cell apoptosis inhibition; INS-1E cytokine-induced death, ATP luminescence, 48 h; percent of positive-control rescue, neutral wells zero; protection from apoptosis, % (concentration not given with the values); 300,000 compounds, 0.8% hits;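 active = Every replicate reaches about 75%, or at least half do and their mean reaches it too, limit read from the data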;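 also: 0% = cytokine-treated negative control wells and 100% = positive control rescue; higher means more ATP so stronger rescue from cytokine killing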
Efflux pump inh = antifungal efflux pump inhibition, Nile Red retention; S. cerevisiae Candida pump triplex; inhibition, % at 10 µM; 330,000 compounds, 0.44% hits;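 active = plate passing quality check with inhibition over a set limit, or well fluorescence over plate mean plus 4 SD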;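 also: Nile Red retained in pooled yeast measured as flow cytometry median fluorescence; 0% = buffer negative control and 100% = Enniatin B positive control; higher means more Nile Red kept so more efflux inhibition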
Active calls of the source: *; ? = inconclusive; . = no result given; + = active, no number. This is a sample that favours compounds with a hit; in the whole collection about 4.8% have one here.

SMILES | CSC inhib | SUMO Mot1 rescue | WT yeast gro inh | T cruzi inh | Beta apoptosis | Efflux pump inh
O=C(Nc1ccc(-c2nc3ccccc3o2)cc1)c1cccnc1 | -10 | . | 18 | -1 | 19 | 0
COc1ccc(NC(=O)Cc2c(SC)c3ccccc3n2Cc2ccccc2)cc1 | -1 | 0 | 10 | 20 | 23 | 0
Cc1ccc(C(=O)OCC(=O)N2CCOCC2)cc1 | -4 | -22 | . | 3 | 0 | 0
COc1cccc(CN2CCN(Cc3cccc(Oc4ccccc4)c3)CC2)c1OC | 31 | 1 | . | 12 | -7 | 0
Cc1ccc(S[C@@H](CCN2CC[C@H](C(C)(C)C)CCC2=O)c2ccccc2)cc1 | 108* | -9 | . | 39 | -5 | 0
COc1ccccc1NC(=O)c1c(Nc2ccccc2F)sc(C(=O)Nc2cccc(Cl)c2)c1N | 83* | -21 | 23 | 6 | 9 | 0
Cc1cc(C)nc(N2CCC(C(=O)N3CCN(c4cc(Cl)ccc4C)CC3)CC2)n1 | 44 | -11 | 72* | 35 | 10 | 0
Cn1c(=O)c2c(ncn2CC(=O)OCc2ccccc2)n(C)c1=O | -8 | 1 | 10 | -15 | -2 | 0
CCCC(=O)N1CCN(c2ccc(NC(=O)c3cc4ccccc4o3)cc2Cl)CC1 | 90* | 12 | 52 | 48 | 68 | 0
CN1/C(=C\C(=O)COC(=O)c2nccnc2N)C(C)(C)c2ccccc21 | 6 | 7 | . | -2 | -2 | 0
COc1cc2c(cc1OC)C(C)N(C(C)=O)CC2 (configuration not stated) | -5 | 7 | -9 | -19 | 1 | 0
CCOC(=O)c1ccc2c(c1)nc(SCC(=O)c1ccco1)n2CC | -6 | -25 | 2 | 5 | 2 | 0
Cc1nc(NC(=O)c2ccccc2)sc1-c1csc(Nc2cccc(F)c2)n1 | 2 | -29 | 80* | 1 | 9 | 0
Cn1c(N=Nc2ccccc2)nc2ccccc21 | -3 | -44 | 86* | 5 | 57 | 0
Cc1ccc(C)c(NC(=S)NC(NC(=O)Cc2cccc3ccccc23)C(Cl)(Cl)Cl)c1 (configuration not stated) | ? | -3 | -5 | 38 | 76* | 0
Cc1ccc(S(=O)(=O)/N=C2\C=C(Nc3ccc(O)cc3)C(=O)c3ccccc32)cc1 | 133* | -20 | . | . | 120* | 0
CC(C)(C)C(=O)/C(=C\c1ccc([N+](=O)[O-])cc1)n1cncn1 | 119* | 330* | 60 | ? | 112* | 0
Cc1ccc(-c2cc(C(=O)N/N=C/C(Br)=C/c3ccccc3)n[nH]2)o1 | -6 | 14 | 61* | -15 | 42 | 0
COc1c(Cl)cc(Cl)cc1/C=C/C(=O)c1ccc(NC(=O)c2cccs2)cc1 | 103* | -18 | 24 | 43 | 23 | 0
Nc1nc(F)nc2c1ncn2[C@@H]1O[C@H](CO)[C@@H](O)[C@H]1O | 59 | 359 | . | 44 | 94* | 0
COC(=O)c1cn(Nc2ncc(C(F)(F)F)cc2Cl)c(=O)c2ccccc12 | -14 | 11 | 12 | 15 | 5 | 0
COc1c(Br)cc(/C=N/n2c(-c3ccccc3)n[nH]c2=S)c(O)c1Br | -6 | -22 | . | -2 | 5 | 0
COc1ccccc1C(=O)C1CCCN(Cc2ccc(Oc3ncccn3)cc2)C1 (configuration not stated) | 0 | 9 | -1 | 73* | 3 | 0
Cn1nc(C(C)(C)C)cc1C(=O)NCc1cc(F)cc2c1OCOC2 | -12 | 5 | . | . | 102* | 0
O=C(c1ccc(C#CC2(O)CCCCC2)cc1)N1CCN(C(c2ccccc2)c2ccccc2)CC1 | 77* | -3 | . | 35 | 12 | 0
SMILES | CSC inhib | SUMO Mot1 rescue | WT yeast gro inh | T cruzi inh | Beta apoptosis | Efflux pump inh
Cc1nc(N2CCN(Cc3ccccc3)CC2)nc2c1C(=O)CC(C)C2 (configuration not stated) | 5 | -13 | 16 | 71* | -3 | 0
CCN(CC)CCNC(=O)c1cc2c(s1)-c1ccccc1SC2 | 51 | 0 | . | 55* | 41 | 0
CN1C(c2ccccc2)CC(=NO)CC1c1ccccc1 (configuration not stated) | 9 | -12 | . | -5 | . | 0
Cc1onc(NC(=O)CSCC(=O)O)c1Br | -3 | -31 | . | -5 | -2 | 0
Nc1nnc(SCC(=O)OCC(=O)NC2CCCCC2)s1 | 92* | 0 | -12 | -3 | 4 | 0
COc1ccc2[nH]c(=O)c(CN(C)C(=O)c3cccs3)cc2c1 | -6 | 5 | . | -31 | -4 | 0
CN(C)/C=C/C(=O)c1cc(N2CCOCC2)ccc1[N+](=O)[O-] | 7 | 9 | -15 | 6 | -2 | 0
O=C(c1cn(-c2ccccc2)nc1-c1cccnc1)N1CCN(S(=O)(=O)c2cccc(F)c2)CC1 | 1 | -9 | . | . | -3 | 0
CCc1ccc(NC(=O)C(C)Oc2nnc(-c3cccs3)c(-c3cccs3)n2)cc1 (configuration not stated) | -8 | -13 | 8 | 21 | -4 | 0
Cc1cc2oc(=O)cc(CN3CCN(Cc4ccccc4)CC3)c2cc1Cl | -10 | 117 | -1 | ? | 0 | 0
CSCCC(=O)N(C)CC1CCCN(CCc2cccc(C(F)(F)F)c2)C1 (configuration not stated) | 2 | -14 | . | 55* | . | 0
CCc1cccc2c(C(=O)COC(=O)c3ccc([N+](=O)[O-])s3)c[nH]c12 | -4 | 145 | 96 | 64* | -3 | 0
CNC(=O)COC(=O)/C=C/c1cccc(F)c1 | 3 | 114 | -7 | 3 | -1 | 0
Cc1ccc(S(=O)(=O)c2c(C)nn(C(C)(C)C)c2OC(=O)C2CCCC2)cc1 | 33 | 4 | 72* | 12 | -12 | 0
COc1ccc(CN2CCN(Cc3cc4ccccc4o3)CC2CCO)cc1C (configuration not stated) | 12 | 1 | . | 55* | . | 0
CCC(=C(c1ccc(OC)cc1)c1ccc(OC)cc1)c1cn(CC(O)CN(CCO)CCO)c2ccccc12 (configuration not stated) | 46 | 2 | 98* | . | -6 | 0
COCCNC(=O)CSc1ccccc1C(=O)NCC1CCCCC1 | -13 | + | -4 | 22 | -5 | 0
Cc1ccc(S(=O)(=O)N2CCc3c2cc([N+](=O)[O-])cc3[N+](=O)[O-])cc1 | 21 | 6 | . | 41 | 7 | 0
CCOC(=O)N1CCN(C(=O)COc2ccc(S(=O)(=O)NCC(C)C)cc2C)CC1 | . | -12 | -6 | 15 | 0 | 0
CCc1ccc(-c2cc3c(=O)n(CC(=O)N4CCCC4)nc(C)n3n2)cc1 | -8 | -16 | . | -7 | 1 | 0
CC(C)(C)c1cc(OC(=O)c2ccccc2F)ccc1O | -19 | 21 | 72* | -9 | -5 | 0
COc1cc(OC)cc(C(=O)Nc2ccc(Nc3ccccc3)cc2)c1 | 88* | 18 | . | -1 | 21 | 0
COc1ccc(C2C(C(N)=O)=C(C)Nc3nc(-c4ccccc4Cl)nn32)c(OC)c1 (configuration not stated) | -2 | -8 | 12 | -4 | -3 | 0

Screening results: PubChem BioAssay, several laboratories
